Experimental data reported in ChEMBL document CHEMBL3407339, “A novel series of thiazolyl-pyrazoline derivatives: synthesis and evaluation of antifungal activity, cytotoxicity and genotoxicity” (Eur J Med Chem, 2015).
Values after ≈ are worked out from the molar mass of the structure shown.

What was measured:
Salmonella typhimurium [1] = test: Mutagenicity in Salmonella typhimurium TA98 at 2.5 mg/ml after 48 hrs by AMES MPF assay in absence of Sprague-Dawley rat liver microsomal S9 fraction relative to baseline; type: toxicity, organism-based; conditions: salmonella enterica subsp. enterica serovar typhimurium
Procedure, shortened: (§1)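 Ames MPF fluctuation test with TA98/TA100. Overnight cultures (37 °C, 14–16 h) mixed with exposure medium; ±Aroclor-1254-induced rat liver S9 (final 4.5% v/v). Compounds in DMSO, 0.156–5 mg/mL. 90 min exposure at 37 °C, then indicator medium; 48 wells per concentration, 48 h at 37 °C, in triplicate. Yellow wells counted; fold induction over baseline (mean + 1 SD of zero-dose control).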

[2] = Cytotoxicity against mouse NIH/3T3 cells after 24 hrs by XTT assay; type: cell-based; conditions: NIH3T3, 24 h
Procedure, shortened: (§2)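 A549 cells in RPMI and NIH/3T3 cells in DMEM, each with fetal calf serum, antibiotics and 7.5% NaHCO₃, at 37 °C, 5% CO₂. Seeded at 20,000 cells/well, 24 h, then compounds added in medium at 500–3.9 doses (final DMSO <0.1%) for 24 h. XTT read after 3 h at 480 nm (ref 680 nm). IC₅₀ by non-linear regression; triplicates; cisplatin control.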

Salmonella typhimurium [3] = test: Mutagenicity in Salmonella typhimurium TA100 at 0.156 mg/ml after 48 hrs by AMES MPF assay in absence of Sprague-Dawley rat liver microsomal S9 fraction relative to baseline; type: toxicity, organism-based; conditions: salmonella enterica subsp. enterica serovar typhimurium; procedure, shortened: as §1
Salmonella typhimurium [4] = test: Mutagenicity in Salmonella typhimurium TA100 at 1.25 mg/ml after 48 hrs by AMES MPF assay in absence of Sprague-Dawley rat liver microsomal S9 fraction relative to baseline; type: toxicity, organism-based; conditions: salmonella enterica subsp. enterica serovar typhimurium; procedure, shortened: as §1
Aspergillus niger = test: Antifungal activity against Aspergillus niger ATCC 1094 after 72 hrs by broth microdilution assay; type: functional; conditions: ATCC 1094, 72 h
Procedure, shortened: (§3)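 Compounds dissolved in DMSO, diluted in sterile distilled water from 4 to 0.0039 mg/mL. Molds grown on PDA at 25 °C for 5 days, suspended in double-strength PDB at 10⁵ spores/mL. Incubated at 25 °C for 72 h; mycelial growth read under stereo microscope. MIC = lowest concentration inhibiting visible growth. Ketoconazole reference.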

Salmonella typhimurium [5] = test: Mutagenicity in Salmonella typhimurium TA100 at 5 mg/ml after 48 hrs by AMES MPF assay in absence of Sprague-Dawley rat liver microsomal S9 fraction relative to baseline; type: toxicity, organism-based; conditions: salmonella enterica subsp. enterica serovar typhimurium; procedure, shortened: as §1
Aspergillus flavus = test: Antifungal activity against Aspergillus flavus NRRL 980 after 72 hrs by broth microdilution assay; type: functional; conditions: NRRL 980, 72 h; procedure, shortened: as §3
Salmonella typhimurium [6] = test: Mutagenicity in Salmonella typhimurium TA100 at 1.25 mg/ml after 48 hrs by AMES MPF assay in presence of Sprague-Dawley rat liver microsomal S9 fraction relative to baseline; type: toxicity, organism-based; conditions: salmonella enterica subsp. enterica serovar typhimurium; procedure, shortened: as §1
Candida parapsilosis = test: Antifungal activity against Candida parapsilosis NRLL Y 12696 after 48 hrs by broth microdilution assay; type: functional; conditions: Lodderomyces parapsilosis, NRLL Y 12696, 48 h
Procedure, shortened: (§4)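 Broth microdilution of DMSO stocks serially diluted in sterile water (4 to 0.0039 mg/mL). Yeasts grown on SDA at 37 °C for 24 h, suspended in double-strength PDB at 10⁵ spores/mL. Incubated at 37 °C for 48 h, then sprayed with 0.5% aqueous TTC. MIC = lowest concentration inhibiting visible growth. Ketoconazole reference.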

Salmonella typhimurium [7] = test: Mutagenicity in Salmonella typhimurium TA100 at 0.625 mg/ml after 48 hrs by AMES MPF assay in presence of Sprague-Dawley rat liver microsomal S9 fraction relative to baseline; type: toxicity, organism-based; conditions: salmonella enterica subsp. enterica serovar typhimurium; procedure, shortened: as §1
A549 = test: Antiproliferative activity against human A549 cells after 24 hrs by XTT assay; type: functional, cell-based; conditions: A549, 24 h; procedure, shortened: as §2
Salmonella typhimurium [8] = test: Mutagenicity in Salmonella typhimurium TA100 at 2.5 mg/ml after 48 hrs by AMES MPF assay in absence of Sprague-Dawley rat liver microsomal S9 fraction relative to baseline; type: toxicity, organism-based; conditions: salmonella enterica subsp. enterica serovar typhimurium; procedure, shortened: as §1
Salmonella typhimurium [9] = test: Mutagenicity in Salmonella typhimurium TA100 at 0.3125 mg/ml after 48 hrs by AMES MPF assay in absence of Sprague-Dawley rat liver microsomal S9 fraction relative to baseline; type: toxicity, organism-based; conditions: salmonella enterica subsp. enterica serovar typhimurium; procedure, shortened: as §1
Salmonella typhimurium [10] = test: Mutagenicity in Salmonella typhimurium TA98 at 5 mg/ml after 48 hrs by AMES MPF assay in absence of Sprague-Dawley rat liver microsomal S9 fraction relative to baseline; type: toxicity, organism-based; conditions: salmonella enterica subsp. enterica serovar typhimurium; procedure, shortened: as §1
Salmonella typhimurium [11] = test: Mutagenicity in Salmonella typhimurium TA98 at 0.156 mg/ml after 48 hrs by AMES MPF assay in presence of Sprague-Dawley rat liver microsomal S9 fraction relative to baseline; type: toxicity, organism-based; conditions: salmonella enterica subsp. enterica serovar typhimurium; procedure, shortened: as §1
[Candida] zeylanoides = Antifungal activity against Candida zeylanoides NRLL Y 1774 after 48 hrs by broth microdilution assay; type: functional; conditions: Dujonia zeylanoides, NRLL Y 1774, 48 h; procedure, shortened: as §4
Pichia kudriavzevii = test: Antifungal activity against Candida krusei NRLL Y 7179 after 48 hrs by broth microdilution assay; type: functional; conditions: NRLL Y 7179, 48 h; procedure, shortened: as §4
Candida tropicalis = test: Antifungal activity against Candida tropicalis NRLL Y 12968 after 48 hrs by broth microdilution assay; type: functional; conditions: NRLL Y 12968, 48 h; procedure, shortened: as §4
Salmonella typhimurium [12] = test: Mutagenicity in Salmonella typhimurium TA100 at 0.625 mg/ml after 48 hrs by AMES MPF assay in absence of Sprague-Dawley rat liver microsomal S9 fraction relative to baseline; type: toxicity, organism-based; conditions: salmonella enterica subsp. enterica serovar typhimurium; procedure, shortened: as §1
Salmonella typhimurium [13] = test: Mutagenicity in Salmonella typhimurium TA98 at 0.156 mg/ml after 48 hrs by AMES MPF assay in absence of Sprague-Dawley rat liver microsomal S9 fraction relative to baseline; type: toxicity, organism-based; conditions: salmonella enterica subsp. enterica serovar typhimurium; procedure, shortened: as §1
Aspergillus parasiticus = test: Antifungal activity against Aspergillus parasiticus NRRL 465 after 72 hrs by broth microdilution assay; type: functional; conditions: NRRL 465, 72 h; procedure, shortened: as §3
Salmonella typhimurium [14] = test: Mutagenicity in Salmonella typhimurium TA98 at 1.25 mg/ml after 48 hrs by AMES MPF assay in presence of Sprague-Dawley rat liver microsomal S9 fraction relative to baseline; type: toxicity, organism-based; conditions: salmonella enterica subsp. enterica serovar typhimurium; procedure, shortened: as §1
Salmonella typhimurium [15] = test: Mutagenicity in Salmonella typhimurium TA98 at 0.625 mg/ml after 48 hrs by AMES MPF assay in presence of Sprague-Dawley rat liver microsomal S9 fraction relative to baseline; type: toxicity, organism-based; conditions: salmonella enterica subsp. enterica serovar typhimurium; procedure, shortened: as §1
Salmonella typhimurium [16] = test: Mutagenicity in Salmonella typhimurium TA100 at 0.3125 mg/ml after 48 hrs by AMES MPF assay in presence of Sprague-Dawley rat liver microsomal S9 fraction relative to baseline; type: toxicity, organism-based; conditions: salmonella enterica subsp. enterica serovar typhimurium; procedure, shortened: as §1
Salmonella typhimurium [17] = test: Mutagenicity in Salmonella typhimurium TA100 at 0.156 mg/ml after 48 hrs by AMES MPF assay in presence of Sprague-Dawley rat liver microsomal S9 fraction relative to baseline; type: toxicity, organism-based; conditions: salmonella enterica subsp. enterica serovar typhimurium; procedure, shortened: as §1
Salmonella typhimurium [18] = test: Mutagenicity in Salmonella typhimurium TA98 at 1.25 mg/ml after 48 hrs by AMES MPF assay in absence of Sprague-Dawley rat liver microsomal S9 fraction relative to baseline; type: toxicity, organism-based; conditions: salmonella enterica subsp. enterica serovar typhimurium; procedure, shortened: as §1
Salmonella typhimurium [19] = test: Mutagenicity in Salmonella typhimurium TA100 at 5 mg/ml after 48 hrs by AMES MPF assay in presence of Sprague-Dawley rat liver microsomal S9 fraction relative to baseline; type: toxicity, organism-based; conditions: salmonella enterica subsp. enterica serovar typhimurium; procedure, shortened: as §1
Nakaseomyces glabratus = test: Antifungal activity against Candida glabrata clinical isolate after 48 hrs by broth microdilution assay; type: functional; procedure, shortened: as §4
Salmonella typhimurium [20] = test: Mutagenicity in Salmonella typhimurium TA98 at 5 mg/ml after 48 hrs by AMES MPF assay in presence of Sprague-Dawley rat liver microsomal S9 fraction relative to baseline; type: toxicity, organism-based; conditions: salmonella enterica subsp. enterica serovar typhimurium; procedure, shortened: as §1
Salmonella typhimurium [21] = test: Mutagenicity in Salmonella typhimurium TA100 at 2.5 mg/ml after 48 hrs by AMES MPF assay in presence of Sprague-Dawley rat liver microsomal S9 fraction relative to baseline; type: toxicity, organism-based; conditions: salmonella enterica subsp. enterica serovar typhimurium; procedure, shortened: as §1
Salmonella typhimurium [22] = test: Mutagenicity in Salmonella typhimurium TA98 at 0.625 mg/ml after 48 hrs by AMES MPF assay in absence of Sprague-Dawley rat liver microsomal S9 fraction relative to baseline; type: toxicity, organism-based; conditions: salmonella enterica subsp. enterica serovar typhimurium; procedure, shortened: as §1
Fusarium solani = test: Antifungal activity against Fusarium solani NRRL 13414 after 72 hrs by broth microdilution assay; type: functional; conditions: NRRL 13414, 72 h; procedure, shortened: as §3
Salmonella typhimurium [23] = test: Mutagenicity in Salmonella typhimurium TA98 at 0.3125 mg/ml after 48 hrs by AMES MPF assay in absence of Sprague-Dawley rat liver microsomal S9 fraction relative to baseline; type: toxicity, organism-based; conditions: salmonella enterica subsp. enterica serovar typhimurium; procedure, shortened: as §1
Salmonella typhimurium [24] = test: Mutagenicity in Salmonella typhimurium TA98 at 2.5 mg/ml after 48 hrs by AMES MPF assay in presence of Sprague-Dawley rat liver microsomal S9 fraction relative to baseline; type: toxicity, organism-based; conditions: salmonella enterica subsp. enterica serovar typhimurium; procedure, shortened: as §1
Candida albicans = test: Antifungal activity against Candida albicans ATCC 90028 after 48 hrs by broth microdilution assay; type: functional; conditions: ATCC 90028, 48 h; procedure, shortened: as §4
Salmonella typhimurium [25] = test: Mutagenicity in Salmonella typhimurium TA98 at 0.3125 mg/ml after 48 hrs by AMES MPF assay in presence of Sprague-Dawley rat liver microsomal S9 fraction relative to baseline; type: toxicity, organism-based; conditions: salmonella enterica subsp. enterica serovar typhimurium; procedure, shortened: as §1

MIC (Aspergillus niger) [µg/mL]	MIC (Aspergillus flavus) [µg/mL]	MIC (Candida parapsilosis) [µg/mL]	IC50 (A549) [µg/mL]	MIC ([Candida] zeylanoides) [µg/mL]	MIC (Pichia kudriavzevii) [µg/mL]	MIC (Candida tropicalis) [µg/mL]	Structure (SMILES)	fold change (FC) (Salmonella typhimurium [1])	IC50 [2] [µg/mL]	fold change (FC) (Salmonella typhimurium [3])	fold change (FC) (Salmonella typhimurium [4])	fold change (FC) (Salmonella typhimurium [5])	fold change (FC) (Salmonella typhimurium [6])	fold change (FC) (Salmonella typhimurium [7])	fold change (FC) (Salmonella typhimurium [8])	fold change (FC) (Salmonella typhimurium [9])	fold change (FC) (Salmonella typhimurium [10])	fold change (FC) (Salmonella typhimurium [11])	fold change (FC) (Salmonella typhimurium [12])	fold change (FC) (Salmonella typhimurium [13])	further results
250 (≈ 568 µM)	125 (≈ 284 µM)	250 (≈ 568 µM)	> 500	250 (≈ 568 µM)	250 (≈ 568 µM)	250 (≈ 568 µM)	Fc1ccc(C2CC(c3ccc(Cl)s3)=NN2c2nc(-c3ccccc3)cs2)cc1 (configuration not stated)	0	> 500	0	1.28	0.96	4.62	2.77	2.88	0.32	0.67	1.63	0.96	0	MIC (Aspergillus parasiticus): 250 µg/mL (≈ 568 µM); fold change (FC) (Salmonella typhimurium [14]): 0.68; fold change (FC) (Salmonella typhimurium [15]): 1.08; fold change (FC) (Salmonella typhimurium [16]): 3.23; fold change (FC) (Salmonella typhimurium [17]): 1.85; fold change (FC) (Salmonella typhimurium [18]): 0; fold change (FC) (Salmonella typhimurium [19]): 4.38; MIC (Nakaseomyces glabratus): 125 µg/mL (≈ 284 µM); fold change (FC) (Salmonella typhimurium [20]): 0.41; fold change (FC) (Salmonella typhimurium [21]): 3.46; fold change (FC) (Salmonella typhimurium [22]): 0.67; MIC (Fusarium solani): 250 µg/mL (≈ 568 µM); fold change (FC) (Salmonella typhimurium [23]): 0; fold change (FC) (Salmonella typhimurium [24]): 0.27; MIC (Candida albicans): 250 µg/mL (≈ 568 µM); fold change (FC) (Salmonella typhimurium [25]): 0.68
250 (≈ 527 µM)	125 (≈ 263 µM)	250 (≈ 527 µM)	125 (≈ 263 µM)	250 (≈ 527 µM)	250 (≈ 527 µM)	250 (≈ 527 µM)	Fc1ccc(C2CC(c3ccc(Cl)s3)=NN2c2nc(-c3ccc(Cl)cc3)cs2)cc1 (configuration not stated)	0.67	> 500	1.67	0.33	0.33	3.69	3.46	1	0.67	1	0.68	0.33	0	MIC (Aspergillus parasiticus): 250 µg/mL (≈ 527 µM); fold change (FC) (Salmonella typhimurium [14]): 0.81; fold change (FC) (Salmonella typhimurium [15]): 0.95; fold change (FC) (Salmonella typhimurium [16]): 3.92; fold change (FC) (Salmonella typhimurium [17]): 3.23; fold change (FC) (Salmonella typhimurium [18]): 0.67; fold change (FC) (Salmonella typhimurium [19]): 3.92; MIC (Nakaseomyces glabratus): 125 µg/mL (≈ 263 µM); fold change (FC) (Salmonella typhimurium [20]): 0.81; fold change (FC) (Salmonella typhimurium [21]): 3; fold change (FC) (Salmonella typhimurium [22]): 0; MIC (Fusarium solani): 250 µg/mL (≈ 527 µM); fold change (FC) (Salmonella typhimurium [23]): 0; fold change (FC) (Salmonella typhimurium [24]): 0.54; MIC (Candida albicans): 250 µg/mL (≈ 527 µM); fold change (FC) (Salmonella typhimurium [25]): 0.81
